Data set [1] deals with Neuronal acetylcholine receptor subunit alpha-7 (Rattus norvegicus, UniProt Q05941). Kind of data set: Inhibition of biotinylated alpha-bungarotoxin binding to alpha7 nAChR in rat PC12 cells by FACS analysis. The data set is classed as cell-based, PC-12. In short, it runs like this: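 Rat PC12 cells in binding buffer (PBS, 1.0% FBS, 0.02% sodium azide), 0.1% DMSO; biotinylated α-bungarotoxin 10 nM final, 1 h at room temperature; nonspecific binding defined with 1.5 μM unlabeled toxin. After washing, phycoerythrin-streptavidin 1.0 μg/mL final, 15 min in the dark; read by FACS. Screened at 10 and 1 μM, then eight-point 3-fold dilution IC50; mean of two or more experiments.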
Neuronal acetylcholine receptor subunit alpha-7, sequence (Q05941 whole entry): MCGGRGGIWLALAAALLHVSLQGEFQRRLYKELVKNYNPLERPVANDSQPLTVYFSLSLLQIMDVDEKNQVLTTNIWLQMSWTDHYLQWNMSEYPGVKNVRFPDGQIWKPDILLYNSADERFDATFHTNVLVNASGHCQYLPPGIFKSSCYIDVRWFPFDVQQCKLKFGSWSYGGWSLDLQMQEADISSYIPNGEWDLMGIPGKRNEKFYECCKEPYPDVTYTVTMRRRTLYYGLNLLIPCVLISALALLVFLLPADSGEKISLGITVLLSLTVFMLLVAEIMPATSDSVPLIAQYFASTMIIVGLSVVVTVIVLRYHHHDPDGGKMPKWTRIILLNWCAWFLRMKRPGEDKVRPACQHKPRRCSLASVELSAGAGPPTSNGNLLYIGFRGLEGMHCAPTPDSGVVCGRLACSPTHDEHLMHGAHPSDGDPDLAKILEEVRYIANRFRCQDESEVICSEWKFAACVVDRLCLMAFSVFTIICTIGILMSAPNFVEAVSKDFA
On the technique in general: In flow cytometry, cells or beads pass a laser one at a time.

In the next data set the target is T1, CYP1A2 (Homo sapiens, UniProt P05177).
T1 sequence (P05177 whole entry): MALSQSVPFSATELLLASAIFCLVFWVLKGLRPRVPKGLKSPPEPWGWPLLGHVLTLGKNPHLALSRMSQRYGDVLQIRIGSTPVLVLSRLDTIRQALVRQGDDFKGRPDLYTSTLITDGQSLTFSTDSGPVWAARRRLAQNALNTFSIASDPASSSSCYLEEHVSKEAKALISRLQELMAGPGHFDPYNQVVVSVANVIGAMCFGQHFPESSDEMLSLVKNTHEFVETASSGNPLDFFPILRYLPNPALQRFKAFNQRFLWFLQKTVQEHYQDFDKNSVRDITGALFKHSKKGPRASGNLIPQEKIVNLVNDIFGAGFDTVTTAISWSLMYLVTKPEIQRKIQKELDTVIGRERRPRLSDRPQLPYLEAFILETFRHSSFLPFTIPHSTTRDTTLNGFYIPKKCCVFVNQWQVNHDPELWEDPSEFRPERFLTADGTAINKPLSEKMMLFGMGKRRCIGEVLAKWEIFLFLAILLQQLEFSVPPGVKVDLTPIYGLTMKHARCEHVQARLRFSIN
The experiment in a line: Inhibition of CYP1A2 (unknown origin) at 10 uM. The data set is classed as ADME. An outline of the steps:
(§1)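 Each of five Cyp isoforms assayed with single probe substrates rather than a substrate cocktail. Run in duplicate at Cerep. IC50 lines come from a 5-concentration titration curve.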

The target of the next data set is hERG (KCNH2) (Homo sapiens, UniProt Q12809). The experiment in a line: Inhibition of human ERG at 1 uM by whole-cell voltage clamp assay.
hERG (KCNH2), sequence (Q12809 whole entry): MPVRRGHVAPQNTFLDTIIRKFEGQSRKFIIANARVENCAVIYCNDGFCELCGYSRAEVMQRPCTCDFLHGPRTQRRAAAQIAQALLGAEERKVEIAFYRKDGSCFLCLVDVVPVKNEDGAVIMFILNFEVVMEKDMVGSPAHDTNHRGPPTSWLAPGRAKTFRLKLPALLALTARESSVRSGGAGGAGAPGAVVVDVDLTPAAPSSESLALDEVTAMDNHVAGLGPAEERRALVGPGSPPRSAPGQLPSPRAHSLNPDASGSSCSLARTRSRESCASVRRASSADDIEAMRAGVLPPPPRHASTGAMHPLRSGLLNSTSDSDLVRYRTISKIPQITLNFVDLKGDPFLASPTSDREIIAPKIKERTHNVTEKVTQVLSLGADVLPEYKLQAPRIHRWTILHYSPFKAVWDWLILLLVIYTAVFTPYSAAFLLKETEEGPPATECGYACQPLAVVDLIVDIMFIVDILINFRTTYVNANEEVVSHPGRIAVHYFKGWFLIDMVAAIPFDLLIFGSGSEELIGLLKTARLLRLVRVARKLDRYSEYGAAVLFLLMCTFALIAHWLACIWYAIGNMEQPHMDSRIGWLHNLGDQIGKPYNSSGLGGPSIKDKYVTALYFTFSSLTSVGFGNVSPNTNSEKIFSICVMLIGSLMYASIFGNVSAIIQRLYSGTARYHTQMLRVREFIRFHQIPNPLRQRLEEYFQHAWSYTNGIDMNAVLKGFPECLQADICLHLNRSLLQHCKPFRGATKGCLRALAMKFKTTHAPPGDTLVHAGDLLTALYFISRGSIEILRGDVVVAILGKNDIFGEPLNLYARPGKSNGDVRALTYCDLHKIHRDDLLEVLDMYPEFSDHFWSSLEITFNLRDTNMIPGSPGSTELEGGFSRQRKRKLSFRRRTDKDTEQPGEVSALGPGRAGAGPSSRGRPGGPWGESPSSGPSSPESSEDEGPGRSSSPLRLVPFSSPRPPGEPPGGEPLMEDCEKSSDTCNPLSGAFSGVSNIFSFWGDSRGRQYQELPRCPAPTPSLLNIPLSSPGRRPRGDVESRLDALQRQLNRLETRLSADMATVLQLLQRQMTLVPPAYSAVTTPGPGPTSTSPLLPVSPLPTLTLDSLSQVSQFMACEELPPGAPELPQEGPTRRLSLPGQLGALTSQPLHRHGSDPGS
Data set [2] deals with Neuronal acetylcholine receptor; alpha4/beta2 (Homo sapiens, UniProt P17787+P43681). Kind of data set: Inhibition of human alpha4beta2 nAChR at 10 uM by binding assay.
For the next data set, the target named is CYP2C19 (Homo sapiens, UniProt P33261). Kind of data set: Inhibition of CYP2C19 (unknown origin) at 10 uM. The data set is classed as ADME. In short, it runs like this: as §1
CYP2C19, sequence (P33261 whole entry): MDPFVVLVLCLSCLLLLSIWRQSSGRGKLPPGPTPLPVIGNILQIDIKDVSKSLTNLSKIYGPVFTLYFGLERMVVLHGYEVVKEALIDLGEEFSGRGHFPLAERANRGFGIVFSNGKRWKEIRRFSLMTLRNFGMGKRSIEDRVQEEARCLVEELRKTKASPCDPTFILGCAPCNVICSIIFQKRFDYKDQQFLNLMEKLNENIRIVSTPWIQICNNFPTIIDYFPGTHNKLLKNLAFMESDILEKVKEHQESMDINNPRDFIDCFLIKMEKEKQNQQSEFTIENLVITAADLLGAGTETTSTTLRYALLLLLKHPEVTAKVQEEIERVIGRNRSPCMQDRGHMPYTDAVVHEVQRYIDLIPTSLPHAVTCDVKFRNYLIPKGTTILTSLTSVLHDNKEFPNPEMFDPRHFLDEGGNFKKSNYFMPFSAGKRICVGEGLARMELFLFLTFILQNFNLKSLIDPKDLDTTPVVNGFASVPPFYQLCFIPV
The target of the next data set is CYP3A4 (Homo sapiens, UniProt P08684). Kind of data set: Inhibition of CYP3A4 (unknown origin) at 10 uM. The format is ADME. An outline of the steps:
as §1

Another data set addresses CYP2D6 (Homo sapiens, UniProt P10635). The experiment in a line: Inhibition of CYP2D6 (unknown origin) at 10 uM. The data set is classed as ADME. An outline of the steps:
as §1

The target of data set [3] is T2, 5-hydroxytryptamine receptor 3A (Homo sapiens) (UniProt P46098).
T2 sequence (whole entry): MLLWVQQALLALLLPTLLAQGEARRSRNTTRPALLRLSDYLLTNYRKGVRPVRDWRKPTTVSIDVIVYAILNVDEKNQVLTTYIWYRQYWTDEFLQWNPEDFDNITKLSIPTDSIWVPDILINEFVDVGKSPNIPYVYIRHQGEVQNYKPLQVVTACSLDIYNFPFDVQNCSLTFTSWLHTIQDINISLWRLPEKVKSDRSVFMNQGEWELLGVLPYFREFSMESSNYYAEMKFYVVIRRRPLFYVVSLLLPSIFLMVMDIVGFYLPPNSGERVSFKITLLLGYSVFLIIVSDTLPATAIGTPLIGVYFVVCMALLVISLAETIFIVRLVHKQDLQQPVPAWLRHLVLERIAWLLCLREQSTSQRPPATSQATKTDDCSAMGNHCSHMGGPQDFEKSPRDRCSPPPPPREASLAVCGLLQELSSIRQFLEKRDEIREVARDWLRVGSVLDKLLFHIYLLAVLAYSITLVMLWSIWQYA
Kind of data set: Inhibition of 5-HT3 receptor (unknown origin) at 10 uM. An outline of the steps: (§2)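 Receptor, ion channel and transporter binding panel run at Cerep in duplicate. Percent inhibition measured at 10 μM compound.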

For a further data set, the target named is CYP2C9 (Homo sapiens, UniProt P11712). Kind of data set: Inhibition of CYP2C9 (unknown origin) at 10 uM. The format is ADME. An outline of the steps: as §1
CYP2C9, sequence (P11712 whole entry): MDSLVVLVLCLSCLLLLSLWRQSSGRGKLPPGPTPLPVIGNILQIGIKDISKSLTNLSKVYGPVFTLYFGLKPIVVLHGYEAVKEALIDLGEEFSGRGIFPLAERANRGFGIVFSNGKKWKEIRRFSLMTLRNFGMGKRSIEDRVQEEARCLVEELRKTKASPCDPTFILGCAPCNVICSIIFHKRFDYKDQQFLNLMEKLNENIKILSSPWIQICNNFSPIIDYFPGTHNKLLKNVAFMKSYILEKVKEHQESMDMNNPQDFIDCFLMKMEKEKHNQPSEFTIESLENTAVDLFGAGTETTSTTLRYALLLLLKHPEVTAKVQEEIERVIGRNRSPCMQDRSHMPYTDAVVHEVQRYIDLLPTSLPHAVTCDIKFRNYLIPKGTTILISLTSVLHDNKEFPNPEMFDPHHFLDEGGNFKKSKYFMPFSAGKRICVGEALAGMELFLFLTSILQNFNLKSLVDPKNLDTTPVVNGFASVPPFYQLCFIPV
The target in data set [4] is Acetylcholine receptor; alpha1/beta1/delta/gamma (Homo sapiens) (UniProt P02708+P07510+P11230+Q07001). Kind of data set: Inhibition of alpha1beta1gammadelta nAChR (unknown origin) at 10 uM. The format is protein-complex assay. An outline of the steps:
as §2

pIC50: −log10 of the molar value.

CYP2D6, sequence (P10635 whole entry): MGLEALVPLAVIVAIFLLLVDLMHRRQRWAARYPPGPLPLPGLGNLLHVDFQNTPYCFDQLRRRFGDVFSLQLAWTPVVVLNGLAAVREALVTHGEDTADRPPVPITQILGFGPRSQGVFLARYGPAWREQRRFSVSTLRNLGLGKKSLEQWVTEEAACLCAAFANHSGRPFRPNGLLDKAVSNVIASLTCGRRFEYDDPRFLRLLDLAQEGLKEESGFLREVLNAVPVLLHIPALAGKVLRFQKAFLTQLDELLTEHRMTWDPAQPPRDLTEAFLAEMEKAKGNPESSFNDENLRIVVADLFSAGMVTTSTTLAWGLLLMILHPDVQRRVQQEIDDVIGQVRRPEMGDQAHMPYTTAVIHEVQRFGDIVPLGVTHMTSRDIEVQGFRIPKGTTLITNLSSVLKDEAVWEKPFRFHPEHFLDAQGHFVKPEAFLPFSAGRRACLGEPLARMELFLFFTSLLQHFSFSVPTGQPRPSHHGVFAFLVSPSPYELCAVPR
CYP3A4, sequence (P08684 whole entry): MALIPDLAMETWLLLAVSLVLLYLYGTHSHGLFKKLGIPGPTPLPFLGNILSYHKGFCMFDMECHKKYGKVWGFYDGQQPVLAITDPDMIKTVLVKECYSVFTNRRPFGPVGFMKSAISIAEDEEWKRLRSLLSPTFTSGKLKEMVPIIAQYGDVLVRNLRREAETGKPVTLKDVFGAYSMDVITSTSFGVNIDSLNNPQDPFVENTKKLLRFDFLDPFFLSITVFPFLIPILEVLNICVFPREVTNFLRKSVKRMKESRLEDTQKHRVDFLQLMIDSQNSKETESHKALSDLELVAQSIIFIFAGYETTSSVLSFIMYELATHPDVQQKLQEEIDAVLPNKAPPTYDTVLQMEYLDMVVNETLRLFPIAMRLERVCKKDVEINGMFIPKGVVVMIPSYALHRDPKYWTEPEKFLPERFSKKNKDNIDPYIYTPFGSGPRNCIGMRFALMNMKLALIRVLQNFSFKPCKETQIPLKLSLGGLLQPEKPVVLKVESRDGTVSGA

As a reminder, the pIC50 is −log10 of the IC50, conventionally taken in molar units. Lower therefore signals a high IC50. Take `O=C(Nc1ccc(OC(F)(F)F)cc1)N1CCNCC1COc1cccnc1` (racemic): the pIC50 in [1] was 6.82.
Still for that read-out and setting: in the case of `FC(F)(F)c1ccc2nc(N3CCNCC3COc3cccnc3)sc2c1` (racemic) it was 6.47.
Broadly, the inhibition is the change of the read-out against control, counted positive when it falls. Consider `c1cncc(OCC2CNCCN2c2nc3ccccc3o2)c1` (racemic), for which the inhibition at 10 µM on CYP1A2 worked out at 36%; against CYP2C19, 24%; against CYP3A4 it was 17%; against CYP2D6, 87%; against CYP2C9, 20%. The inhibition at 1 µM against hERG (KCNH2) amounted to 22%. Besides, the inhibition was 89% in [2], 95% in data set [3] and -2% in [4]. In data set [1], this compound gave a negative-log IC50 (pIC50) of 6.97.
In [1], `c1cncc(OCC2CNCCN2c2nc3ncccc3o2)c1` (racemic) had a negative logarithm of the IC50 (pIC50) of 8.40.
Take `Fc1ccc2nc(N3CCNCC3COc3cccnc3)sc2c1` (racemic): in [1], the negative-log IC50 (pIC50) is 6.88.
Same read-out and setting: in the case of `c1cncc(OCC2CNCCN2c2nc3ccccc3s2)c1` (racemic) it was 6.31.
In data set [1], `O=C(Nc1cccc(Cl)c1)N1CCNCC1COc1cccnc1` (racemic) gave a pIC50 of 6.68.
For `COc1ccc(OC(=O)N2CCNCC2COc2cccnc2)cc1` (racemic), the figures for the inhibition in data set [2], in [3] and in [4] were 90%, 39% and 2%, respectively. This compound also showed a pIC50 in data set [1] of 7.96.
Turning to `O=C(c1ccccc1)c1ccc(NC(=O)N2CCNCC2COc2cccnc2)cc1` (racemic), the inhibition at 10 µM at CYP1A2 is 16%; on CYP2C19, 49%; at CYP3A4, 23%; against CYP2D6 it was 7%; at CYP2C9 it was 62%. Further, at hERG (KCNH2), the inhibition at 1 µM stood at 40%. Moreover, the figures for the inhibition in data set [2], in data set [3] and in data set [4] were 18%, 16% and 10%, respectively. Besides, in data set [1], the pIC50 is 7.39.
Compound `COc1ccc2nc(N3CCNCC3COc3cccnc3)oc2c1` (racemic) gave a pIC50 in data set [1] of 7.66.
In [1], `O=C(COc1ccccc1)N1CCNCC1COc1cccnc1` (racemic) had a pIC50 of 5.63.
`c1cncc(OCC2CNCCN2c2nc3ncccc3s2)c1` (racemic): in [1], the pIC50 was 7.49.
The same measure, in the same setting: in the case of `FC(F)(F)Oc1ccc2nc(N3CCNCC3COc3cccnc3)sc2c1` (racemic) it was 6.57; in that of `Cc1ccc2nc(N3CCNCC3COc3cccnc3)sc2c1` (racemic), 7.07.
The same measure, in the same setting: in the case of `O=C(Nc1ccc(C(F)(F)F)cc1)N1CCNCC1COc1cccnc1` (racemic) it was 6.66.
Still for that read-out and setting: in the case of `O=C(Nc1ccc(Cl)c(Cl)c1)N1CCNCC1COc1cccnc1` (racemic) it was 7.40; in that of `COc1ccc2sc(N3CCNCC3COc3cccnc3)nc2c1` (racemic), 6.97; in that of `Brc1ccc2oc(N3CCNC[C@H]3COc3cccnc3)nc2c1`, 5.49.
`O=C(Nc1ccccc1)N1CCNCC1COc1cccnc1` (racemic) gave a pIC50 in data set [1] of 6.17.
On the same count and under the same terms, in the case of `Cc1ccc(NC(=O)N2CCNCC2COc2cccnc2)cc1` (racemic) it was 7.13; in that of `O=C(Cc1ccc(Cl)cc1)N1CCNCC1COc1cccnc1` (racemic), 6.96; in that of `O=C(Cc1ccccc1)N1CCNCC1COc1cccnc1` (racemic), 6.25.
Same read-out and setting: in the case of `O=C(Nc1ccc2c(c1)CCO2)N1CCNCC1COc1cccnc1` (racemic) it was 6.20.
`CC(C)c1ccc(NC(=O)N2CCNCC2COc2cccnc2)cc1` (racemic) gave a pIC50 in data set [1] of 6.55.
On the same count and under the same terms, the value for `Clc1cnc2nc(N3CCNCC3COc3cccnc3)sc2c1` (racemic) was 8.40; that for `c1cncc(OC[C@@H]2CNCCN2c2nc3ncccc3o2)c1` was 5.80; that for `COc1ccc2oc(N3CCNCC3COc3cccnc3)nc2c1` (racemic) was 7.15.
In data set [1], `COc1ccc(NC(=O)N2CCNCC2COc2cccnc2)c(OC)c1` (racemic) gave a negative logarithm of the IC50 (pIC50) of 7.10.
On the same count and under the same terms, the value for `O=C(Oc1ccc(Cl)cc1)N1CCNCC1COc1cccnc1` (racemic) was 8.02.
On to `Fc1cccc2sc(N3CCNCC3COc3cccnc3)nc12` (racemic), for which the inhibition at 10 µM at CYP1A2 came out at 63%; at CYP2C19, 60%; at CYP3A4, 75%; against CYP2D6, 60%; on CYP2C9 it was 28%. The inhibition at 1 µM against hERG (KCNH2) turned out to be 19%. Besides, the inhibition in data set [2] was 53%; in data set [3] it was 99%; in [4], 20%. This compound had a pIC50 in [1] of 7.77.
As to `Brc1ccc2oc(N3CCNCC3COc3cccnc3)nc2c1` (racemic), the negative logarithm of the IC50 (pIC50) in data set [1] was 7.12.
The same measure, in the same setting: the value for `COc1ccc2nc(N3CCNC[C@H]3COc3cccnc3)sc2c1` was 5.29; that for `O=C(Nc1ccc(-c2ccccc2)cc1)N1CCNCC1COc1cccnc1` (racemic) was 7.89.
Turning to `Fc1cc(F)c2nc(N3CCNCC3COc3cccnc3)sc2c1` (racemic), the inhibition at 10 µM is 67% at CYP1A2; 70% against CYP2C19; 83% at CYP3A4; 72% on CYP2D6; 26% on CYP2C9. In addition, the inhibition at 1 µM on hERG (KCNH2) is 36%. Moreover, the inhibition in data set [2] is 45%; in [3], 91%; in data set [4], 12%. The pIC50 in data set [1] was 7.72.
`O=C(Oc1ccccc1)N1CCNCC1COc1cccnc1` (racemic) had a pIC50 in data set [1] of 7.43.
As to `O=C(c1ccccc1)N1CCNCC1COc1cccnc1` (racemic), in data set [1], the pIC50 was 5.97.
With `Clc1ccc2nc(N3CCNCC3COc3cccnc3)sc2c1` (racemic), the pIC50 in [1] is 6.82.
Regarding `COc1ccc2nc(N3CCNC[C@@H]3COc3cccnc3)sc2c1`, the inhibition at 10 µM is 63% on CYP1A2; 78% against CYP2C19; 49% at CYP3A4; 50% against CYP2D6; 33% on CYP2C9. The inhibition at 1 µM against hERG (KCNH2) stood at 36%. Also, the inhibition in [2] amounted to 83%; in data set [3], 99%; in data set [4], 9%. The compound also gave a negative logarithm of the IC50 (pIC50) in data set [1] of 7.34.
On to `Brc1ccc2oc(N3CCNC[C@@H]3COc3cccnc3)nc2c1`, for which the inhibition in [2] was 96%; in data set [3], 100%; in [4], -3%. Moreover, the pIC50 in data set [1] is 7.17.
In turn, `COc1ccccc1NC(=O)N1CCNCC1COc1cccnc1` (racemic) showed a negative-log IC50 (pIC50) in data set [1] of 6.07.
Regarding `O=C(Nc1ccc(Cl)cc1)N1CCNCC1COc1cccnc1` (racemic), the pIC50 in data set [1] was 7.15.
The same measure, in the same setting: in the case of `COc1cccc(NC(=O)N2CCNCC2COc2cccnc2)c1` (racemic) it was 6.47; in that of `COc1ccc2nc(N3CCNCC3COc3cccnc3)sc2c1` (racemic), 7.10; in that of `O=C(c1ccc(Cl)cc1)N1CCNCC1COc1cccnc1` (racemic), 5.21.
Still for that read-out and setting: the value for `O=C(Nc1ccc(Br)cc1)N1CCNCC1COc1cccnc1` (racemic) was 7.30.

For the origin of these results see ChEMBL document CHEMBL3259628, “Discovery of novel 2-((pyridin-3-yloxy)methyl)piperazines as α7 nicotinic acetylcholine receptor modulators for the treatment of inflammatory disorders” (J Med Chem, 2014).
